From ChEMBL document CHEMBL1157747, “Discovery, structure-activity relationships, pharmacokinetics, and efficacy of glucokinase activator (2R)-3-cyclopentyl-2-(4-methanesulfonylphenyl)-N-thiazol-2-yl-propionamide (RO0281675)” (J Med Chem, 2010)
≈ marks a conversion by molar mass, not a printed value. Calls of active or inactive are those of the source. The rule behind the calls is not given here.

Tests used:
[1] = test system: Glucokinase (Homo sapiens); assay: Activity of glucokinase assessed as stimulatory concentration required to increase 1.5 fold enzymatic activity
[2] = test system: Glucokinase (Homo sapiens); assay: Activity of glucokinase at 30 uM
[3] = Aqueous solubility of the compound; type: physicochemical
[4] = Volume of distribution at steady state in CD rat at 5 mg/kg, iv; type: ADME, organism-based; set-up: dose 5 mg/kg, route intravenous; conditions: in vivo, read-out: Vdss
[5] = Oral bioavailability in CD rat at 10 mg/kg; type: ADME, organism-based; conditions: in vivo
[6] = Cmax in CD rat at 10 mg/kg, po; type: ADME, organism-based; set-up: dose 10 mg/kg, route oral; conditions: in vivo
[7] = Clearance in CD rat at 5 mg/kg, iv; type: ADME, organism-based; set-up: dose 5 mg/kg, route intravenous; conditions: in vivo
[8] = AUC (0 to infinity) in CD rat at 30 mg/kg, po; type: ADME, organism-based; set-up: time infinity, dose 30 mg/kg, route oral; conditions: plasma
[9] = Cmax in CD rat at 30 mg/kg, po; type: ADME, organism-based; set-up: dose 30 mg/kg, route oral; conditions: in vivo
[10] = Tmax in CD rat at 30 mg/kg, po; type: ADME, organism-based; set-up: dose 30 mg/kg, route oral; conditions: in vivo
[11] = test system: Mus musculus; assay: Reduction in glucose AUC in C57BL/6J mouse at 50 mg/kg, po pretreated 30 mins by oral glucose tolerance test relative to control; type: functional, organism-based; set-up: dose 50 mg/kg
Procedure, shortened: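 Male C57BL/6J mice got a single oral 50 mg/kg dose and underwent an oral glucose tolerance test. Fasting glucose and glucose tolerance were compared with vehicle-treated animals. Values are mean ± STD, n = 6 per time point; Student's t test, P < 0.05.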

[12] = Tmax in CD rat at 10 mg/kg, po; type: ADME, organism-based; set-up: dose 10 mg/kg, route oral; conditions: in vivo
[13] = AUC (0 to infinity) in CD rat at 10 mg/kg, po; type: ADME, organism-based; set-up: time infinity, dose 10 mg/kg, route oral; conditions: plasma
[14] = test system: Pancreatic islet; assay: […] of glucose-stimulated insulin secretion in C57BL/6J mouse isolated pancreatic islets cells after 4 to 5 days
[15] = AUC (0 to infinity) in CD rat at 5 mg/kg, iv; type: ADME, organism-based; set-up: time infinity, dose 5 mg/kg, route intravenous; conditions: plasma
[16] = test system: Glucokinase (Homo sapiens); assay: Activity of glucokinase up to 10 uM
[17] = Oral bioavailability in CD rat at 30 mg/kg; type: ADME, organism-based; conditions: in vivo
[18] = test system: Glucokinase (Homo sapiens); assay: Activation of glucokinase assessed as increase in Vmax at 1 uM relative to control
[19] = test system: Glucokinase (Homo sapiens); assay: Activation of glucokinase at 20 uM relative to control
[20] = test system: Glucokinase (Homo sapiens); assay: Activation of glucokinase assessed as […] in Km at 1 uM relative to control
[21] = test system: Glucokinase (Homo sapiens); assay: Activation of glucokinase assessed as […] in Km at 20 uM relative to control

CNC(=O)NC(=O)C(CC1CCCC1)c1ccc(S(=O)(=O)C(F)(F)F)cc1 (configuration not stated)
Activity [1]: 0.3 µM

CNC(=O)NC(=O)C(CC1CCCC1)c1ccc(F)c(F)c1 (configuration not stated)
Activity [1]: 8.5 µM

CNC(=O)NC(=O)C(CC1CCCC1)c1ccc(Cl)cc1 (configuration not stated)
Activity [1]: 5.4 µM

CNC(=O)NC(=O)C(CC1CCCC1)c1ccc(SC)cc1 (configuration not stated)
Activity [1]: 3.2 µM

CCNC(=O)NC(=O)C(CC1CCCC1)c1ccc(Cl)c(Cl)c1 (configuration not stated)
Activity [1]: 0.53 µM

CCOC(=O)CCNC(=O)NC(=O)C(CC1CCCC1)c1ccc(Cl)c(Cl)c1 (configuration not stated)
Activity [1]: 8.4 µM

O=C(Nc1nccs1)C(CC1CCCC1)c1ccc(Cl)cc1 (configuration not stated)
Activity [1]: 3.1 µM

CNC(=O)NC(=O)C(CC1CCCC1)c1cccc(Cl)c1 (configuration not stated)
Activity [1]: 3.7 µM

CNC(=O)NC(=O)C(CC1CCCCC1)c1ccc(Cl)c(Cl)c1 (configuration not stated)
Activity [1]: 1.4 µM

CNC(=O)NC(=O)C(CC1CCCC1)c1ccc(S(C)(=O)=O)cc1 (configuration not stated)
Activity [1]: 1.5 µM

NC(=O)NC(=O)C(CC1CCC1)c1ccc(Cl)c(Cl)c1 (configuration not stated)
Activity [1]: 10 µM

CCCCNC(=O)NC(=O)C(CC1CCCC1)c1ccc(Cl)c(Cl)c1 (configuration not stated)
Activity [2]: inactive

CNC(=O)NC(=O)C(CC(C)C)c1ccc(Cl)c(Cl)c1 (configuration not stated)
Activity [1]: 6 µM

O=C(O)c1cnc(NC(=O)C(CC2CCCC2)c2ccc(Cl)c(Cl)c2)s1 (configuration not stated)
Activity [1]: 26 µM

CNC(=O)NC(=O)C(CC1CCCC1)c1ccc(Br)cc1 (configuration not stated)
Activity [1]: 3.8 µM

O=C(Nc1nccs1)C(CC1CCCC1)c1cccc(Cl)c1 (configuration not stated)
Activity [1]: 1.7 µM

Cc1cnc(NC(=O)C(CC2CCCC2)c2ccc(Cl)c(Cl)c2)s1 (configuration not stated)
Activity [1]: 0.64 µM

COC(=O)c1csc(NC(=O)C(CC2CCCC2)c2ccc(Cl)c(Cl)c2)n1 (configuration not stated)
Activity [1]: 0.5 µM
solubility [3]: 24 µg/mL (≈ 56.2 µM)

O=C(O)Cc1csc(NC(=O)C(CC2CCCC2)c2ccc(Cl)c(Cl)c2)n1 (configuration not stated)
Activity [1]: 8 µM

CCOC(=O)c1cnc(NC(=O)C(CC2CCCC2)c2ccc(Cl)c(Cl)c2)s1 (configuration not stated)
Activity [1]: 8 µM

CNC(=O)NC(=O)C(CC1CCCC1)c1ccccc1 (configuration not stated)
Activity [1]: 28.2 µM

NC(=O)NC(=O)C(CC1CCCCCC1)c1ccc(Cl)c(Cl)c1 (configuration not stated)
Activity [1]: 12 µM

O=C(O)CNC(=O)NC(=O)C(CC1CCCC1)c1ccc(Cl)c(Cl)c1 (configuration not stated)
Activity [1]: inactive

CNC(=O)NC(=O)C(CC1CCCC1)c1ccc(Cl)c(Cl)c1 (configuration not stated)
Activity [1]: 1 µM

CS(=O)(=O)c1ccc([C@@H](CC2CCCC2)C(=O)Nc2nccs2)cc1 [Ro-281675]
Vd [4]: 2.16 L/kg
bioavailability [5]: 92.8%
Cmax [6]: 1140 µg/mL
clearance [7]: 30 mL/min/kg
AUC(0-inf) [8]: 51700 ng·h/mL
Cmax [9]: 4300 µg/mL
Tmax [10]: 4.7 h
Activity [11]: Active
Tmax [12]: 3.3 h
AUC(0-inf) [13]: 5150 ng·h/mL
Activity [14]: Dose-dependent effect
AUC(0-inf) [15]: 2770 ng·h/mL

O=C(NCCO)NC(=O)C(CC1CCCC1)c1ccc(Cl)c(Cl)c1 (configuration not stated)
Activity [1]: 3.4 µM

O=C(Nc1nccs1)C(CC1CCCC1)c1ccc([N+](=O)[O-])cc1 (configuration not stated)
Activity [1]: 0.84 µM

O=C(Nc1nc(CCO)cs1)C(CC1CCCC1)c1ccc(Cl)c(Cl)c1 (configuration not stated)
Activity [1]: 0.84 µM

CNC(=S)NC(=O)C(CC1CCCC1)c1ccc(Cl)c(Cl)c1 (configuration not stated)
Activity [1]: 3.8 µM

CNC(=O)NC(=O)C(CC1CCCC1)c1cccc(S(=O)(=O)C(F)(F)F)c1 (configuration not stated)
Activity [1]: 1 µM

O=C(Nc1nccs1)C(CC1CCCC1)c1cccc(S(=O)(=O)C(F)(F)F)c1 (configuration not stated)
Activity [1]: 1.4 µM

Cc1nc(NC(=O)C(CC2CCCC2)c2ccc(Cl)c(Cl)c2)sc1C (configuration not stated)
Activity [1]: 1.6 µM

C[S+]([O-])c1ccc(C(CC2CCCC2)C(=O)Nc2nccs2)cc1 (configuration not stated)
Activity [1]: 2.2 µM

COC(=O)Cc1csc(NC(=O)C(CC2CCCC2)c2ccc(Cl)c(Cl)c2)n1 (configuration not stated)
Activity [1]: 0.82 µM

N=C(N)NC(=O)C(CC1CCCC1)c1ccc(Cl)c(Cl)c1 (configuration not stated)
Activity [2]: inactive

CSc1ccc(C(CC2CCCC2)C(=O)Nc2nccs2)cc1 (configuration not stated)
Activity [1]: 2.2 µM

COC(=O)c1cnc(NC(=O)C(CC2CCCC2)c2ccc(Cl)c(Cl)c2)s1 (configuration not stated)
Activity [1]: 0.92 µM

O=C(Nc1nccs1)C(CC1CCCC1)c1ccc(Cl)c(Cl)c1 (configuration not stated)
Activity [1]: 0.94 µM
solubility [3]: 5 µg/mL (≈ 13.5 µM)

CCOC(=O)Cc1csc(NC(=O)C(CC2CCCC2)c2ccc(Cl)c(Cl)c2)n1 (configuration not stated)
Activity [1]: 0.61 µM

Cc1csc(NC(=O)C(CC2CCCC2)c2ccc(Cl)c(Cl)c2)n1 (configuration not stated)
Activity [1]: 1.2 µM

NC(=O)NC(=O)C(CC1CC1)c1ccc(Cl)c(Cl)c1 (configuration not stated)
Activity [1]: 40 µM

CNC(=O)N(C)C(=O)C(CC1CCCC1)c1ccc(Cl)c(Cl)c1 (configuration not stated)
Activity [2]: inactive

CNC(=O)NC(=O)C(CCC1CCCC1)c1ccc(Cl)c(Cl)c1 (configuration not stated)
Activity [2]: inactive

O=C(Nc1nccs1)C(CC1CCCC1)c1ccc(SC(F)(F)F)cc1 (configuration not stated)
Activity [1]: 1.8 µM

CCCNC(=O)NC(=O)C(CC1CCCC1)c1ccc(Cl)c(Cl)c1 (configuration not stated)
Activity [1]: 1.3 µM

CC(C)CNC(=O)NC(=O)C(CC1CCCC1)c1ccc(Cl)c(Cl)c1 (configuration not stated)
Activity [1]: 6.3 µM

O=C(Nc1ncc(CO)s1)C(CC1CCCC1)c1ccc(Cl)c(Cl)c1 (configuration not stated)
Activity [1]: 0.75 µM

O=C(O)c1csc(NC(=O)C(CC2CCCC2)c2ccc(Cl)c(Cl)c2)n1 (configuration not stated)
Activity [1]: 29 µM

O=C(Nc1nccs1)C(CC1CCCC1)c1ccc(S(=O)(=O)C(F)(F)F)cc1 (configuration not stated)
Activity [1]: 0.19 µM

CC(C)CC(C(=O)NC(=O)N(C)C)c1ccc(Cl)c(Cl)c1 (configuration not stated)
Activity [2]: inactive

CC(C)CC(C(=O)NC(N)=O)c1ccc(Cl)c(Cl)c1 (configuration not stated)
Activity [1]: 29 µM

C=CCNC(=O)NC(=O)C(CC1CCCC1)c1ccc(Cl)c(Cl)c1 (configuration not stated)
Activity [1]: 1.3 µM

CNC(=O)NC(=O)C(CC1CCCC1)c1ccc(SC(F)(F)F)cc1 (configuration not stated)
Activity [1]: 1.4 µM

O=C1NCCN1C(=O)C(CC1CCCC1)c1ccc(Cl)c(Cl)c1 (configuration not stated)
Activity [2]: inactive

O=C(Nc1nccs1)C(Cc1ccccc1)c1ccc(Cl)c(Cl)c1 (configuration not stated)
Activity [2]: inactive

CNC(=O)NC(=O)[C@@H](CC1CCCC1)c1ccc(Cl)c(Cl)c1
Activity [2]: inactive
Activity [16]: inactive

CNC(=O)NC(=O)[C@H](CC1CCCC1)c1ccc(Cl)c(Cl)c1
Vd [4]: 4.21 L/kg
bioavailability [17]: 13%
bioavailability [5]: 12%
Cmax [6]: 133 µg/mL
clearance [7]: 43.5 mL/min/kg
fold change (FC) [18]: 1.4
AUC(0-inf) [8]: 1460 ng·h/mL
Cmax [9]: 0.471 µg/mL
Tmax [10]: 3.3 h
Activity [11]: Active
Tmax [12]: 1.4 h
fold change (FC) [19]: 1.7
AUC(0-inf) [13]: 455 ng·h/mL
Activity [1]: 0.41 µM
Activity [14]: Dose-dependent effect
fold change (FC) [20]: 0.66
fold change (FC) [21]: 0.22
AUC(0-inf) [15]: 1880 ng·h/mL

O=C(Nc1nc(CO)cs1)C(CC1CCCC1)c1ccc(Cl)c(Cl)c1 (configuration not stated)
Activity [1]: 0.99 µM

CCOC(=O)c1csc(NC(=O)C(CC2CCCC2)c2ccc(Cl)c(Cl)c2)n1 (configuration not stated)
Activity [1]: 2.7 µM

COC(=O)CCNC(=O)NC(=O)C(CC1CCCC1)c1ccc(Cl)c(Cl)c1 (configuration not stated)
Activity [1]: 3.2 µM

NC(=O)NC(=O)C(CC1CCCC1)c1ccc(Cl)c(Cl)c1 (configuration not stated)
Activity [1]: 4.4 µM

CCOC(=O)CNC(=O)NC(=O)C(CC1CCCC1)c1ccc(Cl)c(Cl)c1 (configuration not stated)
Activity [1]: 1.3 µM

COC(=O)CNC(=O)NC(=O)C(CC1CCCC1)c1ccc(Cl)c(Cl)c1 (configuration not stated)
Activity [1]: 0.55 µM

NC(=O)NC(=O)C(CC1CCCCC1)c1ccc(Cl)c(Cl)c1 (configuration not stated)
Activity [1]: 8.9 µM

O=C(O)CCNC(=O)NC(=O)C(CC1CCCC1)c1ccc(Cl)c(Cl)c1 (configuration not stated)
Activity [2]: inactive

CNC(=O)NC(=O)C(CC1CCCC1)c1ccc([N+](=O)[O-])cc1 (configuration not stated)
Activity [1]: 5.4 µM
